# Assay results published in PMC8864714 (Chemical Science, 2022).
# Bridge positions count the residues as written; N and C are the ends. Square brackets hold non-standard residues; d marks the D form. I, II: the chains in the order shown. * marks the point of attachment. Ac6c = NC1(C(=O)O)CCCCC1; NHNH2 = NN*
# How the values were obtained:
# [1] = system: panel of Gram-negative pathogens; experiment: Antibacterial testing, statements in words; assay type: cell-based; conditions: Table S2
# [2] = system: FADDI-AB156 (colistin-resistant, rifampin-resistant & MDR, XDR); experiment: MIC antibacterial assay; assay type: cell-based, A. baumannii; conditions: for MIC, FADDI-AB156: 100% MHB, 90 min, 37 °C, twice in duplicate, mean ± SD
# How it was run: (§1)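 Broth assay in 100% Mueller Hinton broth. Test compound was serially diluted from 250 to 4 μg ml−1 and mixed 1:1 by volume with a bacterial suspension of 2 × 10^6 cells per ml, then incubated 90 min at 37 °C. MIC was obtained by plotting maximal growth against concentration (Lambert and Pearson method). Run twice in duplicate; mean ± SD.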
# E. coli ATCC 25922 = experiment: MIC antibacterial assay; assay type: cell-based, Escherichia coli
# K. pneumoniae ATCC 13883 = experiment: MIC antibacterial assay; assay type: cell-based, Klebsiella pneumoniae
# A. baumannii 19606 = experiment: Minimum bactericidal concentration; assay type: cell-based, Acinetobacter baumannii
# FADDI-KP028 (MDR) = experiment: MIC antibacterial assay; assay type: cell-based, K. pneumoniae
# How it was run: as §1
# A. baumannii ATCC 19606 = experiment: MIC antibacterial assay; assay type: cell-based, Acinetobacter baumannii; conditions: for MIC, A. baumannii 19606: 100% MHB, 90 min, 37 °C, twice in duplicate, mean ± SD
# A. baumannii culture = experiment: Peptide stability in bacterial culture; assay type: in vitro ADME; conditions: 90 min incubation with A. baumannii culture
# [3] = 100% MHB, 90 min, 37 °C, twice in duplicate, mean ± SD
compound,measurement,setting,value
Fc1c(F)c(F)c(-c2c(F)c(F)c(F)c(F)c2F)c(F)c1F [Decafluorobiphenyl],antibacterial activity of the linkers alone,[1],no antibacterial activity
CNC(C)C1CCC(N)C(OC2C(N)CC(N)C(OC3OCC(C)(O)C(NC)C3O)C2O)O1 (centres unmarked) [Gentamicin],MIC,"[2]; Acinetobacter baumannii, 1.5 h, read-out: MIC, FADDI-AB156",> 250 µg/mL
same,MIC,"E. coli ATCC 25922; Escherichia coli, ATCC25922, 1.5 h, read-out: MIC, E. coli 25922",0.9 ± 0.1 µg/mL
same,MIC,"K. pneumoniae ATCC 13883; Klebsiella pneumoniae, ATCC13883, 1.5 h, read-out: MIC, K. pneumoniae 13883",0.1 ± 0.05 µg/mL
same,MBC,"A. baumannii 19606; Acinetobacter baumannii, 19606, read-out: Bactericidal MBC, A. baumannii 19606",4.6 ± 0.3 µg/mL
same,MIC,"FADDI-KP028 (MDR); Klebsiella pneumoniae, 1.5 h, read-out: MIC, FADDI-KP028",> 250 µg/mL
same,MIC,"A. baumannii ATCC 19606; Acinetobacter baumannii, ATCC19606, 1.5 h, read-out: MIC, A. baumannii 19606",2.7 ± 0.2 µg/mL
Fc1c(F)c(F)c(F)c(F)c1F [Hexafluorobenzene],antibacterial activity of the linkers alone,[1],no antibacterial activity
Colistin,"MIC, FADDI-AB156",[2],12.6 ± 1.6 (10.9) μg ml^−1
same,"Bactericidal MBC, A. baumannii 19606","A. baumannii 19606; CFU assay, twice in duplicate, mean ± SD",0.8 ± 0.02 (0.7) μg ml^−1
same,"MIC, A. baumannii 19606",A. baumannii ATCC 19606,0.5 ± 0.04 (0.4) μg ml^−1
I: H-[Ac6c]RPDKPRPYLPRPRPPRPVRC-NHNH2 / II: H-[Ac6c]RPDKPRPYLPRPRPPRPVRC-NHNH2 (disulfide I:21-II:21) [compound 2],"MIC, FADDI-AB156",[2],59.2 ± 0.2 (11.4) μg ml^−1
same,"MIC, E. coli 25922",E. coli ATCC 25922; [3],3.1 ± 0.1 (0.6) μg ml^−1
same,"MIC, K. pneumoniae 13883",K. pneumoniae ATCC 13883; [3],5.1 ± 0.8 (1.0) μg ml^−1
same,peptide stability in A. baumannii culture (RP-HPLC trace),A. baumannii culture,reduced
same,"MIC, FADDI-KP028",FADDI-KP028 (MDR); [3],111.3 ± 0.3 (21.5) μg ml^−1
same,"MIC, A. baumannii 19606",A. baumannii ATCC 19606,30.8 ± 3.3 (5.9) μg ml^−1
